High-throughput results deposited in PubChem by several laboratories.
STAT1 inh-1: STAT1 signaling inhibitors, primary screen, cell-based, HTS, luciferase reporter; NIH 3T3 STAT1-luciferase reporter, IFN-gamma, luminescence; inhibition, % at 5.5 µM; 200,000 tested, 0.35% active; AID 920, 2007;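 active = inhibition above a set limit, the mean inhibition across all tested compounds plus 3 SD, cut at about 34% in these data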;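 note: 0% = IFN-gamma with DMSO and 100% = IFN-gamma with 300 µM nifuroxazide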
STAT3 activator: IL-6 driven STAT3 reporter potentiators, primary screen, U3A cells, luciferase, luminescence, MLSCN library | IL-6 STAT3-luciferase reporter; 100% = signal with IL-6 EC80 alone | activation (% of control), % at 5.6 µM | 190,000 tested, 0.91% active | AID 871, 2007;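 active = activation above the screen-wide mean of compound activation plus 3 SD, cut at about 130% in these data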;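 note: 0% = background luminescence of wells with medium and substrate only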
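Test system: human U3A cells carrying STAT3-luciferase construct; control set: IL-6-only wells as 100% reference; timing: compound pre-incubation 1 h before IL-6, then 6 h stimulation at 37 °C; also added: IL-6 stimulus at 33 ng/mL final; evaluation: % activation versus median of IL-6-stimulated wells; detection: reporter luminescence signal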
TRAIL sens C8: viability loss with TRAIL in NB7+C8 cells, primary screen, TRAIL sensitizer project, cell-based, ATPlite luminescence; inhibition (viability loss, TRAIL sensitization), % at 10 µM; 360,000 tested, 1% active;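 active = compounds causing at least 50% loss of cell viability in the single-dose screen, relative to plate controls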
STAT3 inh: IL-6 driven STAT3 reporter inhibitors, primary screen, U3A cells, luciferase, luminescence, MLSCN library. inhibition, % at 5.5 µM. IL-6 STAT3-luciferase reporter; host cell line lacks STAT1. 190,000 tested, 0.89% active. AID 862, 2007;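 active = inhibition above the mean inhibition across all screened compounds plus 3 SD, cut at about 44% in these data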;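 note: 0% = DMSO only wells and 100% = 100 µM nifuroxazide control wells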
PPC-1+TRAIL kill: compounds killing PPC-1 cancer cells with TRAIL present, primary screen, TRAIL potentiator project, ATPLite luminescence, uHTS | PPC-1 cells + TRAIL, ATPLite viability luminescence | cell killing (% activity), % at 4 µM or 5 µM | 220,000 tested, 0.41% active;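 active = cell killing above 50% in the first pass at 4 µM, then a duplicate retest at 5 µM averaging 50% or more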;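 note: plate controls were cells with TRAIL plus DMSO for no effect and medium-only wells lacking cells for full effect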
STAT1 inh-2: STAT1 signaling inhibitors, confirmation, cell-based, HTS, luciferase reporter. inhibition, % at 5.5 µM. shares compounds with STAT1 inh-1. NIH 3T3 STAT1-luciferase reporter, IFN-gamma, luminescence. 200 tested, 55% active. AID 1263, 2008;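 active = triplicate mean inhibition exceeding the hit cutoff computed for the primary STAT1 screen, cut at about 35% in these data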;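 note: 0% = DMSO with IFN-gamma and 100% = 300 µM nifuroxazide with IFN-gamma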
NFkB inh STAT1ct: NF-kB reporter inhibitors, TNF-alpha stimulated, counter-screen for STAT1 inhibitor project, cell-based, HEK293T, luciferase luminescence. shares compounds with STAT1 inh-1. TNF-alpha induced. inhibition, % at 5.7 µM. 200 tested, 30% active;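 active = inhibition above the mean of solvent-only control wells plus 3 SD of those wells, cut at about 15% in these data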;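 note: 0% = DMSO with TNF-alpha and 100% = MG-132 control with TNF-alpha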
STAT3 inh 2: STAT3 reporter inhibition by STAT1 hits, counter-screen for STAT1 inhibitor project, U3A cells, luciferase, luminescence, triplicate. shares compounds with STAT1 inh-1. IL-6 STAT3 luciferase reporter; cells lacking STAT1. inhibition, % at 5.7 µM. 200 tested, 20% active;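 active = inhibition above the mean of solvent-only control wells plus 3 SD, set per campaign, cut at about 25% in these data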;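 note: 0% = IL-6 plus DMSO and 100% = IL-6 plus nifuroxazide control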
PPC-1 tox: cytotoxicity in PPC-1 cells, confirmation, cytotoxicity control for TRAIL apoptosis potentiator project, cell-based, ATP content luminescence; cytotoxicity, % at 5 µM; 1,200 tested, 50% active; AID 1447, 2008; shares compounds with PPC-1+TRAIL kill; PPC-1 viability, ATPlite luminescence, overnight;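 active = reconfirmed compounds whose average cytotoxicity reaches 50% or more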;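 note: 0% = DMSO-treated cells and 100% = wells holding medium but no cells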
Active calls of the source: *; . = no result shown. Only some compounds are listed: those with a hit (about 1.8% of all), similar ones and a draw of the others.

SMILES	STAT1 inh-1	STAT3 activator	TRAIL sens C8	STAT3 inh	PPC-1+TRAIL kill	STAT1 inh-2	NFkB inh STAT1ct	STAT3 inh 2	others
Oc1c(C=Nc2cccnc2)sc2ccccc12	3	119	14	-18	27	.	.	.
O=C(COC(=O)c1ncc(Cl)c(Cl)c1Cl)Nc1cccnc1Cl	.	.	-10	.	.	.	.	.
Nc1c(C(=O)c2ccc(Br)cc2)oc2ccccc12	0	121	-1	-24	9	.	.	.
COc1cccc(CN(C)C(=O)CNC(=O)c2ccc(-c3ccccc3)cc2)c1OC	.	.	14	.	.	.	.	.
Cc1cc(C)c(S(=O)(=O)/N=C2\C=C(NS(=O)(=O)c3ccccc3)C(=O)c3ccccc32)c(C)c1	.	.	-2	.	.	.	.	.
Clc1ccc(C[n+]2cc(-c3ccccc3)n3c2CCCCC3)c(Cl)c1	40*	79	35	26	36	28	-9	26*
C(=N\Nc1nc2ccccc2[nH]1)/c1ccc2ncccc2c1	.	.	81*	.	70*	.	.	.	PPC-1 tox=72*
Cn1nnnc1Sc1ncnc2scc(-c3ccccc3)c12	44*	113	0	-8	-1	49*	-7	-12
CN(CCc1ccccc1)C(CCc1ccccc1)C(=O)Nc1ccc2c(c1)OCCO2 (stereo not given)	.	.	7	.	.	.	.	.
Cc1cc(NC(=O)CCCS(=O)(=O)c2nc(-c3cccs3)cc(C(F)(F)F)n2)no1	47*	90	-7	16	-34	48*	-5	3
CCC(CC)NC(=O)Nc1cccc(C)c1C	3	100	-6	9	-30	.	.	.
Cn1nnnc1Sc1ncnc2scc(-c3ccc(F)cc3)c12	38*	102	7	0	.	50*	-18	-12
O=C(O)CSc1nnc(NC(=O)c2ccc3c(c2)OCO3)s1	38*	91	74*	21	66*	27	20*	17	PPC-1 tox=67*
Cc1cc(N=Nc2c(O)c3ccccc3[nH]c2=O)ccc1N=Nc1ccc(C(=O)N(C)C)cc1	.	.	35	.	20	.	.	.
O=C(/C(N=Nc1cccc(C(F)(F)F)c1)=C(/O)c1cccs1)C(F)(F)F	.	.	-1	.	12	.	.	.
O=C(NNC(=O)c1cccc(S(=O)(=O)N2CCc3ccccc32)c1)c1ccccc1	35*	91	8	18	12	36*	5	20
Cc1csc(N(C)C(=O)CSc2nnc(COc3ccccc3C)o2)n1	3	99	20	-1	-21	.	.	.	PPC-1 tox=-15
CC(=O)C(=Cc1cccc(C#N)c1)C(=O)c1ccccc1	.	.	33	.	.	.	.	.
CC(=O)NCCNc1nc2cc(-c3cccc(Cl)c3)sc2c(=O)n1C	.	.	-4	.	.	.	.	.
O=C(Nc1ccc(C(=O)OC2CCCCC2)cc1)c1ccncc1	.	.	21	.	.	.	.	.
CC1=NC(=O)C(N=Nc2ccccc2C(=O)O)N1c1ccccc1 (stereo not given)	65*	103	5	0	0	50*	16*	-8
CS(=O)(=O)c1nc(-c2ccc(F)cc2)cc(C(F)(F)F)n1	45*	89	-9	20	-4	39*	-12	-14
Cc1sc(-c2ccncc2)nc1OC(=O)c1ccc(F)cc1F	51*	98	-10	4	18	27	10	7
COc1cccc(CNc2ncnc3cc(Cl)ccc23)c1	41*	90	23	13	12	32	7	3
Cc1ccc(C(=O)NC(=S)Nc2ccc(-c3ccc(CO)o3)cc2)cc1	64*	95	-4	7	0	26	-8	-2
SMILES	STAT1 inh-1	STAT3 activator	TRAIL sens C8	STAT3 inh	PPC-1+TRAIL kill	STAT1 inh-2	NFkB inh STAT1ct	STAT3 inh 2	others
O=C(C1CCC(CNS(=O)(=O)c2cccc3nsnc23)CC1)N1CCN(c2ccccn2)CC1 (stereo not given)	35*	96	-8	7	18	25	-3	7
Clc1ccccc1N1CCN(c2ncnc3nc[nH]c23)CC1	37*	80	7	25	18	-6	2	-9
Cc1ccc(S(=O)(=O)NC2CCCCC2)cc1	.	.	0	.	.	.	.	.
CCOC(=O)N1CCN(C(=O)/C=C/c2c(C)nn(-c3ccc(F)cc3)c2Cl)CC1	62*	89	-4	15	5	40*	-4	12
COC(=O)c1cccc(S(=O)(=O)N2CCC(n3nnc4cc(F)ccc43)CC2)c1	8	97	-1	8	10	.	.	.	PPC-1 tox=24
C(=N\Nc1nc2ccccc2s1)/c1cccs1	-51	119	21	-19	32	.	.	.
COc1ccc(NC(=O)C2CCN(c3cc(-c4ccccc4)nc4ncnn34)CC2)cc1OC	42*	76	9	30	5	53*	19*	36*
COc1cnc(-c2ccccn2)nc1N(C)c1ccccc1	.	.	44	.	.	.	.	.
O=c1c(Cl)c(N2CCCCC2)cnn1-c1nc2ccccc2[nH]1	71*	13	87*	103*	92*	.	.	.	PPC-1 tox=92*
Cc1nc(N)nc(N)c1/C=C/C(C)(C)c1ccc(Cl)cc1	38*	69	76*	39	51*	38*	28*	40*	PPC-1 tox=48
CCOC(=O)N1CCN(c2ncnc3c2[nH]c2ccc(OC)cc23)CC1	53*	91	-24	17	18	44*	21*	-24
CN(c1ccccc1)S(=O)(=O)c1cc(C(=O)NCCCn2ccnc2)ccc1Cl	.	.	5	.	.	.	.	.
COc1ccc(-c2cc(C(F)(F)F)nc(S(=O)(=O)CCCC(=O)Nc3cccnc3Cl)n2)cc1OC	44*	99	22	4	-5	38*	5	-8
CCOc1cccc(/C=C/c2cc(C(=O)O)c3ccccc3n2)c1OC	.	.	76*	.	71*	.	.	.	PPC-1 tox=69*
COc1ccc(-c2nn(-c3ccccc3)cc2/C=N/O)cc1OC	.	.	8	.	.	.	.	.
COCC(C)NC(=O)CCS(=O)(=O)c1nc(-c2ccc(OC)cc2)cc(C(F)(F)F)n1 (stereo not given)	43*	97	-14	8	10	51*	-1	9
CCc1ccc(OCC(=O)N/N=C/c2cc([N+](=O)[O-])ccc2N2CCCCCC2)cc1	-2	101	9	1	4	.	.	.
CC12CCC3c4ccccc4CCC3(CO1)C2 (stereo not given)	.	.	-8	.	.	.	.	.
